# Test results taken from ChEMBL document CHEMBL1151206, “Glycosidase-inhibiting pyrrolidines and pyrrolizidines with a long side chain in Scilla peruviana” (J Nat Prod, 2004).
# Experiments:
# [1] = target: Alpha-galactosidase (Coffea arabica) (UniProt Q42656); experiment: Inhibition of coffee bean alpha-galactosidase at 1000 uM by spectrophotometry
# Outline: (§1)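 Commercial enzymes (P. decumbens alpha-L-rhamnosidase at pH 4.5, bovine epididymis alpha-L-fucosidase at pH 5.5, coffee bean alpha-galactosidase at pH 6.5) were incubated with 2 mM p-nitrophenyl glycoside in a 1 mL reaction. The reaction was stopped with 2 mL of 400 mM Na2CO3 and p-nitrophenol was read at 400 nm.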
# [2] = target: T1, Beta-galactosidase (Bos taurus) (UniProt Q58D55); experiment: Inhibition of bovine liver beta-galactosidase at 1000 uM by spectrophotometry
# T1 sequence (whole entry): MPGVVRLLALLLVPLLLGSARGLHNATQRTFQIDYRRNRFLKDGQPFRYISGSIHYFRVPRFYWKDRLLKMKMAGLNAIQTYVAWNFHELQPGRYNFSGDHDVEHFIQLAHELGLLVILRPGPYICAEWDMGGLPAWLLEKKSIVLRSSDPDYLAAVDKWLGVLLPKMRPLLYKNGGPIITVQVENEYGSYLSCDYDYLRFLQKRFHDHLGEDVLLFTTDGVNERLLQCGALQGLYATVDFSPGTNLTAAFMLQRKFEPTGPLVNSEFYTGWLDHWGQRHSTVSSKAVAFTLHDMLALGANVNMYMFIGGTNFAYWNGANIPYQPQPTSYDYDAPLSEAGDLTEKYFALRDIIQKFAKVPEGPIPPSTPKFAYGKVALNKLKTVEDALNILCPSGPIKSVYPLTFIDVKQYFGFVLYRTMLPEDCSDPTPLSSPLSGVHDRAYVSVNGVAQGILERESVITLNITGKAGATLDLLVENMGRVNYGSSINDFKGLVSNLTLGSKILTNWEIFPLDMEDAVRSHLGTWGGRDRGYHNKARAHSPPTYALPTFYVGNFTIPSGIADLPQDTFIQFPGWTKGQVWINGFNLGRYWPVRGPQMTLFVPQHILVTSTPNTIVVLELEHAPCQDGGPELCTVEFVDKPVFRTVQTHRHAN
# [3] = organism: Rattus norvegicus; experiment: Inhibition of rat epididymis alpha-mannosidase at 1000 uM by spectrophotometry
# Outline: (§2)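 Enzyme source was rat epididymal fluid purified from epididymis, assayed at pH 5.2 with 2 mM of the relevant p-nitrophenyl glycoside in a 1 mL reaction. The reaction was stopped with 2 mL of 400 mM Na2CO3 and p-nitrophenol was measured at 400 nm.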
# [4] = target: T2, Beta-mannosidase (Rattus norvegicus) (UniProt Q4FZV0); experiment: Inhibition of rat epididymis beta-mannosidase at 1000 uM by spectrophotometry
# T2 sequence (whole entry): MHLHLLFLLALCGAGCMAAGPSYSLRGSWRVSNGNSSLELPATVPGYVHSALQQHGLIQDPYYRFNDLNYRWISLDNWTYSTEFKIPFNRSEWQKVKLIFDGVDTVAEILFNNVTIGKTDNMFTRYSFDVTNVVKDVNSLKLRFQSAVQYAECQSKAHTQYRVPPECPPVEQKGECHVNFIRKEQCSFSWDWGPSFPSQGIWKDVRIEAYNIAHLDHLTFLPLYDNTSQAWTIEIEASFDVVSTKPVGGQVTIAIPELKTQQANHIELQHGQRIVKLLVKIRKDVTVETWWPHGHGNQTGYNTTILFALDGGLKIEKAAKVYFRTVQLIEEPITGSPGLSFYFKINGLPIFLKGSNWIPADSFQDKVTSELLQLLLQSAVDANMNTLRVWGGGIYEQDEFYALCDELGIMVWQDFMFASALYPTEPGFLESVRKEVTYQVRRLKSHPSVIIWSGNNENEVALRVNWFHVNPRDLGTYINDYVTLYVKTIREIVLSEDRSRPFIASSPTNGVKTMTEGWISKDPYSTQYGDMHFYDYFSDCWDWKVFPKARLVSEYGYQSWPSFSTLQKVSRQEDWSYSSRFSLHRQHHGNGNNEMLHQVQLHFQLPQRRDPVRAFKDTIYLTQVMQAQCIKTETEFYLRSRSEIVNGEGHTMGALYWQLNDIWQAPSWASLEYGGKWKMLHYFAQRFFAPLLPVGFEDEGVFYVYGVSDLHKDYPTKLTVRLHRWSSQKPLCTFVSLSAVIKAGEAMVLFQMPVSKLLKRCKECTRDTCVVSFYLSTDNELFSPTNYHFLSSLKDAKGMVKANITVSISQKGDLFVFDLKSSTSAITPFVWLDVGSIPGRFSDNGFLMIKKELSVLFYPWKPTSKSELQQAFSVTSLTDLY
# [5] = tested on: Penicillium decumbens; experiment: Inhibition of Penicillium decumbens alpha-L-rhamnosidase at 1000 uM by spectrophotometry; outline: as §1
# [6] = tested on: Oryza sativa; experiment: Inhibition of rice alpha-glucosidase at 1000 uM by spectrophotometry
# [7] = tested on: Saccharomyces cerevisiae; experiment: Inhibition of yeast alpha-glucosidase at 1000 uM by spectrophotometry
# [8] = Inhibition of Caldocellum saccharolyticum beta-glucosidase by spectrophotometry; design: species or system Caldicellulosiruptor saccharolyticus
# Outline: (§3)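 Commercial enzyme assayed with the matching p-nitrophenyl glycoside (2 mM) in a 1 mL reaction, at pH 5.0 for the C. saccharolyticum and almond beta-glucosidases, pH 6.8 for bovine liver beta-galactosidase and pH 6.8 for yeast alpha-glucosidase. The reaction was stopped with 2 mL of 400 mM Na2CO3 and released p-nitrophenol was read at 400 nm. IC50 was determined.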
# [9] = Inhibition of almond beta-glucosidase by spectrophotometry; design: species or system Prunus dulcis; outline: as §3
# [10] = organism: Rattus norvegicus; experiment: Inhibition of rat epididymis beta-galactosidase at 1000 uM by spectrophotometry; outline: as §2
# [11] = target: T3, Tissue alpha-L-fucosidase (Bos taurus) (UniProt Q2KIM0); experiment: Inhibition of bovine epididymis alpha-L-fucosidase at 1000 uM by spectrophotometry; outline: as §1
# T3 sequence (whole entry): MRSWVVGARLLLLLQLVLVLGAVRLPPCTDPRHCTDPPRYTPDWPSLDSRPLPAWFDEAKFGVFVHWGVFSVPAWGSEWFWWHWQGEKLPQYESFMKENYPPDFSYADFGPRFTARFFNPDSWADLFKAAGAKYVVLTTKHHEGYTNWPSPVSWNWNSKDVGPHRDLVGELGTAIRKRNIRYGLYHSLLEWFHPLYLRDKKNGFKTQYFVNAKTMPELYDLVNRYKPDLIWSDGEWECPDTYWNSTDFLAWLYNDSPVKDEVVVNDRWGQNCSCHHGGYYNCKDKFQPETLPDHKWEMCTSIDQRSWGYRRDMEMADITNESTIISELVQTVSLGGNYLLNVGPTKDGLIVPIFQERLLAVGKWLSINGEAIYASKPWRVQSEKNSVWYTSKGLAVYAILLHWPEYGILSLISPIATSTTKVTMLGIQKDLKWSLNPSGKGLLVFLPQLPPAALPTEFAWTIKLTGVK
# [12] = target: T4, Lysosomal acid glucosylceramidase (Homo sapiens) (UniProt P04062); experiment: Inhibition of human placental beta-glucocerebrosidase at 1000 uM by spectrophotometry
# T4 sequence (whole entry): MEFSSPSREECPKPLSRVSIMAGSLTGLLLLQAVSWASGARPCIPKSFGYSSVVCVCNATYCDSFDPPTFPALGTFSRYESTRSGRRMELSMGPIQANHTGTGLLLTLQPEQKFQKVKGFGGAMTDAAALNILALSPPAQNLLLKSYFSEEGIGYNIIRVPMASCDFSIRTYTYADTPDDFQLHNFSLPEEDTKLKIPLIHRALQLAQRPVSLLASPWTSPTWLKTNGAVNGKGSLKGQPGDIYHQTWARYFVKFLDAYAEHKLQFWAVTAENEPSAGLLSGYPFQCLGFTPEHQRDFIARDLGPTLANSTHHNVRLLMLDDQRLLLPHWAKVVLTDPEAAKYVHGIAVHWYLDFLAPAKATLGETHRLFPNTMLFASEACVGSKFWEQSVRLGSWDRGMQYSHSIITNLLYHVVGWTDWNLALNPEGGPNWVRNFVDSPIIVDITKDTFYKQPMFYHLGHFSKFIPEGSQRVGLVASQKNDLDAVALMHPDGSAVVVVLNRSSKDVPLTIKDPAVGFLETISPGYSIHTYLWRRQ
# [13] = tested on: maltase-glucoamylase (Rattus norvegicus); experiment: Inhibition of rat intestinal maltase at 1000 uM by spectrophotometry
# [14] = Inhibition of rice alpha-glucosidase by spectrophotometry; design: species or system Oryza sativa
# [15] = Inhibition of yeast alpha-glucosidase by spectrophotometry; design: species or system Saccharomyces cerevisiae; outline: as §3
# [16] = target: T5, Beta-galactosidase (Bos taurus, UniProt Q58D55); experiment: Inhibition of bovine liver beta-galactosidase by spectrophotometry; outline: as §3
# T5 sequence (Q58D55 whole entry): T1 sequence (whole entry)
# [17] = target: T6, Beta-mannosidase (Rattus norvegicus, UniProt Q4FZV0); experiment: Inhibition of rat epididymis beta-mannosidase by spectrophotometry; outline: as §2
# T6 sequence (Q4FZV0 whole entry): T2 sequence (whole entry)
# [18] = tested on: Prunus dulcis; experiment: Inhibition of almond beta-glucosidase at 1000 uM by spectrophotometry
# [19] = Inhibition of rat epididymis alpha-mannosidase by spectrophotometry
# Outline: (§4)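 Substrate was the matching p-nitrophenyl glycoside at 2 mM. Penicillium decumbens α-L-rhamnosidase was run at pH 4.5. α-Mannosidase came from purified rat epididymal fluid and was run at pH 5.2. Reactions were stopped with 400 mM Na2CO3, and released p-nitrophenol was read at 400 nm.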
# [20] = Inhibition of Penicillium decumbens alpha-L-rhamnosidase by spectrophotometry; outline: as §4
# [21] = target: T7, Lysosomal acid glucosylceramidase (Homo sapiens, UniProt P04062); experiment: Inhibition of human placental beta-glucocerebrosidase by spectrophotometry
# T7 sequence (P04062 whole entry): T4 sequence (whole entry)
# Outline: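 Human placental beta-glucocerebrosidase (Ceredase) was assayed at pH 5.5 with 2 mM p-nitrophenyl glycoside substrate in a 1 mL reaction. The reaction was stopped with 2 mL of 400 mM Na2CO3 and released p-nitrophenol was read at 400 nm.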
# Chain of Alpha-galactosidase (Coffea arabica) (Q42656 16-378 limits assumed): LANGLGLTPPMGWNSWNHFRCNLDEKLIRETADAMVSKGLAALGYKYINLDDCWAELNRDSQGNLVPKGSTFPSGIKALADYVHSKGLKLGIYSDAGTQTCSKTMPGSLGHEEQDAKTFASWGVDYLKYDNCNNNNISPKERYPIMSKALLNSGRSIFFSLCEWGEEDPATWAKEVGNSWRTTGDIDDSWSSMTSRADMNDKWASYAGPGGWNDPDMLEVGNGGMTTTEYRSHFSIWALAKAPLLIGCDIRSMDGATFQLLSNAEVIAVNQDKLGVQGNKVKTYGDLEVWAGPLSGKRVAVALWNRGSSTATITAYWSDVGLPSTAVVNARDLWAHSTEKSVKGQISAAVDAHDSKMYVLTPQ
SMILES,inhibition [1] [%],inhibition [3] [%],inhibition [5] [%],IC50 [8] [µM],IC50 [9] [µM],inhibition [10] [%],inhibition [11] [%],inhibition [12] [%],IC50 [14] [µM],IC50 [15] [µM],IC50 [16] [µM],also measured
CC(O)CC[C@@H]1CC[C@@H]2[C@@H](O)[C@H](O)[C@@H](CO)N12 (some centres not stated),< 50,< 50,< 50,136,49,< 50,< 50,< 50,–,–,–,inhibition [2]: < 50%; inhibition [4]: < 50%; inhibition [6]: < 50%; inhibition [7]: < 50%; inhibition [13]: < 50%
CC(O)C[C@H]1N[C@H](CO)[C@@H](O)[C@@H]1O (some centres not stated),< 50,< 50,< 50,700,–,< 50,< 50,< 50,210,100,260,IC50 [17]: 610 µM; inhibition [18]: < 50%
O=C(CCCCCCC[C@@H](O)[C@H]1N[C@H](CO)[C@@H](O)[C@@H]1O)CCCCO[C@@H]1O[C@H](CO)[C@@H](O)[C@H](O)[C@H]1O,–,–,–,–,0.01,–,–,–,–,–,–,–
O=C(CCCO)CCCCCCCC[C@@H](O)[C@H]1N[C@H](CO)[C@@H](O)[C@@H]1O,–,–,–,–,0.01,–,–,–,–,–,–,–
OCC(O)CC(O)[C@@H]1CC[C@@H]2[C@H](O)[C@H](O)[C@@H](CO)N21 (some centres not stated),< 50,< 50,< 50,11.4,25.4,< 50,< 50,< 50,390,650,920,inhibition [4]: < 50%; inhibition [13]: < 50%
CC(O)CC(O)[C@@H]1CC[C@@H]2[C@H](O)[C@H](O)[C@@H](CO)N21 (some centres not stated),< 50,–,–,5.1,9.5,< 50,< 50,< 50,300,3.6,830,inhibition [4]: < 50%; IC50 [19]: 680 µM; IC50 [20]: 180 µM
O=C(CCCCO)CCCCCCC[C@@H](O)[C@H]1N[C@H](CO)[C@@H](O)[C@@H]1O,–,–,–,–,0.01,–,–,–,–,–,–,–
OC[C@H]1N[C@H]([C@H](O)CCCC[C@@H]2CCC[C@]3(CCCO3)O2)[C@@H](O)[C@@H]1O,–,–,–,–,0.01,–,–,–,–,–,–,–
CC(O)CC[C@@H]1C[C@@H](O)[C@@H]2[C@@H](O)[C@H](O)[C@@H](CO)N12 (some centres not stated),< 50,< 50,< 50,200,–,< 50,< 50,< 50,–,6.6,320,inhibition [4]: < 50%; inhibition [6]: < 50%; inhibition [18]: < 50%; inhibition [13]: < 50%
OC[C@@H]1[C@@H](O)[C@H](O)[C@H]2[C@H](O)CCN21,–,–,–,–,–,–,–,–,–,95,–,–
CC(O)[C@@H](O)[C@H]1N[C@H](CO)[C@@H](O)[C@@H]1O (some centres not stated),< 50,< 50,< 50,20,120,< 50,< 50,< 50,650,630,130,IC50 [17]: 150 µM; inhibition [13]: < 50%
OC[C@H]1N[C@H](C(O)CCC[C@@H]2CCC[C@]3(CCCCO3)O2)[C@@H](O)[C@@H]1O (some centres not stated),–,–,–,–,0.01,–,–,–,–,–,–,–
OCC(O)CCCCC(O)CC(O)CCC[C@@H](O)[C@H]1N[C@H](CO)[C@@H](O)[C@@H]1O (some centres not stated),< 50,< 50,< 50,0.08,6.6,< 50,< 50,–,265,220,0.09,IC50 [21]: 970 µM; IC50 [17]: 9.3 µM
OC[C@@H](O)[C@H]1N[C@H](CO)[C@@H](O)[C@@H]1O,–,–,–,3.2,–,–,–,–,–,–,4.4,–
O=C(CCCCCCCC[C@@H](O)[C@H]1N[C@H](CO)[C@@H](O)[C@@H]1O)CCCO[C@@H]1O[C@H](CO)[C@@H](O)[C@H](O)[C@H]1O,–,–,–,–,0.01,–,–,–,–,–,–,–
